{"source": "paper PMC4124067", "about": "(International Journal of Nanomedicine, 2014)", "key": {"[1]": {"system": "tubulin", "test": "Tubulin polymerization assay", "assay_type": "biochemical", "summary_of_the_method": "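Kit-based assay: 3 mg/mL tubulin in 80 mM PIPES, pH 6.9, with glycerol, run at 37°C. Test compound at 10 and 34 μM, parent drug at 10 μM as positive control, plus untreated control. Polymerization followed as OD340, read once per minute for 60 min. Maximum rate (Vmax, mOD/min) and time to reach it taken from the curves.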"}, "[2]": {"system": "A549-luc-c8 human lung adenocarcinoma cells", "test": "MTT cytotoxicity assay", "assay_type": "cell-based", "details": "48 h", "summary_of_the_method": "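A549-luc-c8 luciferase-expressing cells grown in RPMI 1640 with 10% FBS and antibiotic at 37°C, 5% CO2. Seeded at 5,000 cells per 100 μL medium per well. Free parent drug, conjugate nanoparticles or blank nanoparticles added across a concentration series for 48 h at 37°C. MTT then added for 3 h, dye dissolved in DMSO, A570 read. IC50 taken from survival plots; blank-particle IC50 expressed at drug-equivalent dose.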"}, "[3]": {"system": "orthotopic Lewis lung carcinoma", "details": "cited from earlier work"}}, "note": "Where two headings read alike, the source gives them in different places."}
{"smiles": "CC(=O)O[C@H]1C(=O)[C@@]2(C)[C@H]([C@H](OC(=O)c3ccccc3)[C@]3(O)C[C@H](OC(=O)[C@H](O)[C@@H](NC(=O)c4ccccc4)c4ccccc4)C(C)=C1C3(C)C)[C@]1(OC(C)=O)CO[C@@H]1C[C@@H]2O", "note": "[PX, paclitaxel]", "values": [{"measurement": "Vmax (maximum rate of tubulin polymerization)", "setting": "[1]; 10 μM, 37°C, 3 mg/mL tubulin", "value": "29.0±0.0", "unit": "mOD/min"}, {"measurement": "time at which Vmax was reached", "setting": "[1]; 60 minute time course", "value": "0 to 3", "unit": "min"}, {"measurement": "IC50", "setting": "[2]", "value": "5.3 ± 3.2", "unit": "nM"}]}
{"smiles": "N.N.[Cl][Pt][Cl]", "note": "[Cisplatin, cisplatin]", "values": [{"measurement": "therapeutic effect", "setting": "[3]; treatment starting on day 1", "value": "suppressed primary lung tumor growth and lymph node metastasis"}, {"measurement": "therapeutic effect", "setting": "[3]; treatment starting on day 10", "value": "failed to show any significant therapeutic effect"}]}
